Drawing on ChEMBL document CHEMBL3399919, “Synthesis, optical properties and preliminary in vitro photodynamic effect of pyridyl and quinoxalyl substituted chlorins” (Bioorg Med Chem, 2015), this text covers viability, Activity and IC50 for ten molecules.

For data set [1], the system named is HeLa. Nature of the data set: Photosensitizing activity against human HeLa cells assessed as cell viability at 0.1 uM pre-incubated for 24 hrs followed by 15 mins exposure to 670 to 710 nm light at dose of 2.0 J/cm2 and measured 12 hrs after radiation by WST-8 assay. Format: functional. The settings on record: light or radiation study, read-out: Activity. In outline: (§1)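 HeLa (ATCC) grown in EMEM + 10% FBS, 37 °C, 5% CO2, humidified; seeded per well in 96-well plates, 24 h, then medium replaced with fresh medium containing photosensitizer (0–10 μM). Irradiated with 670–710 nm light, 2 J/cm2 over 15 min, or kept dark; then 12 h at 37 °C in dark. WST-8 (CCK-8) added, 2 h; formazan read. DMSO vehicle control, medium+reagent blank; ≥3 repeats, mean.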

Data set [2] concerns HeLa. The data set can be described thus: Dark toxicity against human HeLa cells assessed as cell viability up to 10 uM incubated for 12 hrs under dark conditions by WST-8 assay. Format: cell-based. In outline: as §1
In data set [3] the test system is HeLa. Nature of the data set: Photosensitizing activity against human HeLa cells assessed as reduction in cell viability pre-incubated for 24 hrs followed by 15 mins exposure to 670 to 710 nm light at dose of 2.0 J/cm2 and measured 12 hrs after radiation by WST-8 assay. Format: functional, cell-based. The settings on record: for IC50: light or radiation study. In outline:
as §1
Background: Tetrazolium assays rely on reduction of a dye to a coloured formazan, in cell work by metabolically active cells.

For data set [4], the system named is HeLa. Nature of the data set: Photosensitizing activity against human HeLa cells assessed as cell viability at 0.05 uM pre-incubated for 24 hrs followed by 15 mins exposure to 670 to 710 nm light at dose of 2.0 J/cm2 and measured 12 hrs after radiation by WST-8 assay. Format: functional. The settings on record: light or radiation study, read-out: Activity. Put shortly: as §1

Data set [5] in a line: Singlet oxygen generation assessed as comparative absorbance decay of 1,3-diphenylisobenzofuran at 1 uM at 418 nm after photoirradiation at 2.0 J/cm2 for 15 mins by spectrometry. Put shortly:
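Photosensitizer at 1 μM with DPBF (50 μM in DMSO), irradiated; visible spectra recorded and normalized DPBF absorbance at 418 nm compared against DPBF-only control, methylene blue as reference; mean of three experiments.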

Molecules are shown by their SMILES. Activity calls are given as the source filed them. No cut-off for these calls is given here.

One may read the IC50 as the concentration needed to halve the response being measured.

For the molecule `C=Cc1c(C)c2cc3nc(c(CC(=O)OC)c4[nH]c(cc5nc(cc1[nH]2)C(C)=C5CC)c(C)c4C(=O)NCc1ccncc1)[C@@H](CCC(=O)OC)[C@@H]3C`, in the data set with HeLa [1], the viability at 0.1 µM stood at 28.1%. Besides, the values for the Activity result with HeLa [2] and with HeLa [3] were “Non-toxic” and “Dose-dependent effect”, respectively. For the same molecule, the concentration for half-maximal inhibition (IC50) in the data set with HeLa [3] was determined as 71 nM. In addition, in the data set on HeLa [4], the viability at 0.05 µM was 65.5%.
Take `CCC1=C(C)c2cc3[nH]c(cc4nc(c5c6[nH]c(cc1n2)c(C)c6C(=O)C5)[C@@H](CCC(=O)OC)[C@@H]4C)c(C)c3/C=C/c1ccc2ccccc2n1`: in the data set with HeLa [2], the Activity result is “Non-toxic”. Further, in the data set with HeLa [3], the Activity entry is “Dose-dependent effect” and the IC50 worked out at 631 nM. Also, the result in data set [5] was Active.
With `CCC1=C(C)c2cc3[nH]c(cc4nc(c(CC(=O)OC)c5[nH]c(cc1n2)c(C)c5C(=O)OC)[C@@H](CCC(=O)OC)[C@@H]4C)c(C)c3/C=C/c1ccncc1`, the Activity result in the data set on HeLa [2] is “Non-toxic”; with HeLa [3], “Dose-dependent effect”. Also, the concentration for half-maximal inhibition (IC50) in the data set on HeLa [3] came to 141 nM. In addition, the result in data set [5] was Active.
Take `C=Cc1c(C)c2cc3nc(c4c5[nH]c(cc6nc(cc1[nH]2)C(C)=C6CC)c(C)c5C(=O)N(Cc1ccncc1)C4=O)[C@@H](CCC(=O)OC)[C@@H]3C`: the Activity entry in the data set with HeLa [2] is “Non-toxic”. For the same molecule, in the data set on HeLa [3], the Activity entry was “Dose-dependent effect” and the IC50 came out at 189 nM. Besides, in data set [5], the result was Active.
In the same order, the values of `CCC1=C(C)c2cc3[nH]c(cc4nc(c(CC(=O)OC)c5[nH]c(cc1n2)c(C)c5C(=O)OC)[C@@H](CCC(=O)OC)[C@@H]4C)c(C)c3/C=C/c1ccc2ccccc2n1` are “Non-toxic”, “Dose-dependent effect”, 170 nM and “Active”.
Regarding `CN(C)c1ccc2nc3ccc(=[N+](C)C)cc-3sc2c1`, in data set [5], the outcome was Active.
As to `CCC1=C(C)c2cc3[nH]c(cc4nc(c5c6[nH]c(cc1n2)c(C)c6C(=O)N(OC)C5=O)[C@@H](CCC(=O)OC)[C@@H]4C)c(C)c3/C=C/c1ccncc1`, in the data set with HeLa [2], the Activity entry is listed as “Non-toxic”. For the same molecule, in the data set on HeLa [3], the Activity result was “Dose-dependent effect” and the IC50 is 3120 nM. For the same molecule, in data set [5], the outcome was Active.
In the case of `CCC1=C(C)c2cc3[nH]c(cc4nc(c5c6[nH]c(cc1n2)c(C)c6C(=O)C5)[C@@H](CCC(=O)OC)[C@@H]4C)c(C)c3/C=C/c1ccncc1`, in the data set on HeLa [2], the Activity entry is reported as “Non-toxic”. Also, in the data set with HeLa [3], the Activity entry was “Dose-dependent effect” and the IC50 was 581 nM. Moreover, in data set [5], the outcome was Active.
The matching figures for `CCC1=C(C)c2cc3[nH]c(cc4nc(c5c6[nH]c(cc1n2)c(C)c6C(=O)N(OC)C5=O)[C@@H](CCC(=O)OC)[C@@H]4C)c(C)c3/C=C/c1ccc2ccccc2n1`: “Non-toxic”, “Dose-dependent effect”, 992 nM and “Active”.
On to `C=Cc1c(C)c2cc3nc(c4c5[nH]c(cc6nc(cc1[nH]2)C(C)=C6CC)c(/C=C/c1ccncc1)c5C(=O)C4)[C@@H](CCC(=O)OC)[C@@H]3C`, for which the viability at 0.1 µM in the data set on HeLa [1] stood at 1.4%. The Activity entry in the data set on HeLa [2] is “Non-toxic”; in the data set on HeLa [3] it was “Dose-dependent effect”. The IC50 in the data set with HeLa [3] came to 33 nM. The result in data set [5] was Active. Moreover, in the data set with HeLa [4], the viability at 0.05 µM worked out at 22.2%.
